In data set [1] the target is Phosphatidylinositol 3-kinase catalytic subunit type 3 (Homo sapiens, UniProt Q8NEB9). The data set is described as follows: Inhibition of PIK3C3 (unknown origin).
Data set [2] can be described thus: Effect on C1qa gene expression in wild type mouse hippocampus at 1200 ppm administered as rodent chow starting from 1.5 months and measured after 7 months by RNA-Seq analysis (reference value: 17.148 to 23.051 RPKM). In kind it is functional. The conditions noted are these: route po, time 5.5 months, 4015 h. In short, it runs like this:
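WT and 5xFAD mice were treated with 1200 ppm PLX5622 chow or control chow from 1.5 to 7 months of age. Brains were microdissected into cortex, hippocampus and thalamus, and RNA was extracted from tissue powder. Whole-transcriptome RNA-Seq libraries were sequenced, with n = 4 per group per region (48 samples).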

A short description of data set [3]: Effect on Itgax gene expression in wild type mouse thalamus at 1200 ppm administered as rodent chow starting from 1.5 months and measured after 7 months by RNA-Seq analysis (reference value: 0.077 to 0.240 RPKM). In kind it is functional. The conditions noted are these: route po, time 5.5 months, 4015 h.
Data set [4] deals with Calcium/calmodulin-dependent protein kinase type 1D (Homo sapiens, UniProt Q8IU85). Put plainly: Inhibition of CAMK1D (unknown origin).
Chain of Calcium/calmodulin-dependent protein kinase type 1D (Q8IU85 whole entry): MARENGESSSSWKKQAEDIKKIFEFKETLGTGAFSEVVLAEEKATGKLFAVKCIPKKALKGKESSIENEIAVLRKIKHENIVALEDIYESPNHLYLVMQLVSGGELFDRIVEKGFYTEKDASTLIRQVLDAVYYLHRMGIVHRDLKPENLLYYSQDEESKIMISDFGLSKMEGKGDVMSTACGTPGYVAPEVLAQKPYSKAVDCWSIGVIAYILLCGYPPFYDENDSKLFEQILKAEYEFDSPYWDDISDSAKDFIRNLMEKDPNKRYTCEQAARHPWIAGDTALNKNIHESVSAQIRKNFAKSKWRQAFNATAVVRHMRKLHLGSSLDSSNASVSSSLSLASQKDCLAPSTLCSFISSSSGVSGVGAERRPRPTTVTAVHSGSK
Data set [5] relates to Mus musculus. The data set is described as follows: Antialzheimer activity in 5XFAD mouse assessed as number of S100bteta positive cells per FOV in […] cortex at 1200 ppm administered as rodent chow for 10 to 24 weeks by immunolabelling based confocal microscopic analysis (reference value: 320 to 427). In kind it is functional. As to conditions: route po, time 10-24 weeks.

Data set [6] relates to Mus musculus. The data set is described as follows: Prevention of Trem2 gene upregulation in 5XFAD mouse hippocampus at 1200 ppm administered as rodent chow starting from 1.5 months and measured after 7 months by Nanostring analysis. It is filed as functional, tissue-based. The conditions noted are these: route po, time 5.5 months.
The test system of data set [7] is Mus musculus. The data set is described as follows: Effect on circulating leukocytes in wildtype mouse assessed as percentage of CD45+/PI- cells expressing CD8 at 1200 ppm administered as rodent chow for 10 to 24 weeks (reference value: 5.56 to 11.8 %). It is filed as functional. The conditions noted are these: route po, time 10-24 weeks.
A further data set deals with Aurora kinase B (Homo sapiens, UniProt Q96GD4). Put plainly: Inhibition of AURKB (unknown origin).
Chain of Aurora kinase B (Q96GD4 whole entry): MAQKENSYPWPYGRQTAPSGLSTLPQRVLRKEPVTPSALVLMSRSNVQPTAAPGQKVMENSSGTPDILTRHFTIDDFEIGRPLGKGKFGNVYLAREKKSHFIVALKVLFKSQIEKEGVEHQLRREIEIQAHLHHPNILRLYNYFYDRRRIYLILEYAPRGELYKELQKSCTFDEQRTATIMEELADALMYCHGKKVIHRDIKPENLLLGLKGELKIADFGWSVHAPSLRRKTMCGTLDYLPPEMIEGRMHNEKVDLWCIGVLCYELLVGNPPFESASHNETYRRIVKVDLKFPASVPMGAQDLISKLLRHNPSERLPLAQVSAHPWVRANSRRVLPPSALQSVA
Data set [8] is described as follows: Half-life in male rat at 1.13 mg/kg, iv administered as single dose. It is filed as ADME, organism-based. As to conditions: in vivo.
Data set [9] in a line: Volume of distribution at steady state in monkey at 1.35 mg/kg, iv administered as single dose. In kind it is ADME, organism-based, Macaca mulatta. The conditions noted are these: rhesus monkey, in vivo, read-out: Vdss.
Data set [10] has as its target T1, Macrophage colony-stimulating factor 1 receptor (Mus musculus) (UniProt P09581).
T1 sequence (whole entry): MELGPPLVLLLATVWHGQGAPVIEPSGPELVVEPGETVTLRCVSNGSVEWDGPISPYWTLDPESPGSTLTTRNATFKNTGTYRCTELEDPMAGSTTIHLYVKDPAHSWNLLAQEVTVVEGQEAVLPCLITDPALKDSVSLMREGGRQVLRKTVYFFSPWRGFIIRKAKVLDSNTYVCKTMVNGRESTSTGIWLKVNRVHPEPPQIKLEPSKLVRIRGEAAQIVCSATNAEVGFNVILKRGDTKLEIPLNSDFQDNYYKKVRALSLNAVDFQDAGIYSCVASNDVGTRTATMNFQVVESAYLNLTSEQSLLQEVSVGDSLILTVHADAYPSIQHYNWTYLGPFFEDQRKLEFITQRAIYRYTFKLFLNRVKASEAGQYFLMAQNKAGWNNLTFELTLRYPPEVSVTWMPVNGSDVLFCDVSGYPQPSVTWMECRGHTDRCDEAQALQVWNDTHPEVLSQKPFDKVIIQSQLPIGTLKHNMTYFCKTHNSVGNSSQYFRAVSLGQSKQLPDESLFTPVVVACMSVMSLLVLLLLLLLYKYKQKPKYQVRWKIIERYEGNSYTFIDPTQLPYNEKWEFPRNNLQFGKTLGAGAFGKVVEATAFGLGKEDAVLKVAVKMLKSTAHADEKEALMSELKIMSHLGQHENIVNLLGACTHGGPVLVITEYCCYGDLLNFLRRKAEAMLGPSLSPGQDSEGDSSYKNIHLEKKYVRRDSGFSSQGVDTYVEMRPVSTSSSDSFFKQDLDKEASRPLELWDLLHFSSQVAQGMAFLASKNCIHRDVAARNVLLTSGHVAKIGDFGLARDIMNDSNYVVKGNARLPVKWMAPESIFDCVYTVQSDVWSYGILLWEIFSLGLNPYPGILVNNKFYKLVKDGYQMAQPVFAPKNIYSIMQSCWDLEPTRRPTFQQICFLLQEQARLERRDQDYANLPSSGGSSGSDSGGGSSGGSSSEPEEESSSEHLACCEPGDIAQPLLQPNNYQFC
The data set is described as follows: In vivo inhibition of CSF1R in wildtype mouse assessed as number of GFAP positive cells per FOV at 1200 ppm administered as rodent chow starting from 1.5 months to 4 months followed by compound removal and measured after 1 month by immunolabeling based confocal microscopic analysis (reference value: 1 to 7). It is filed as functional. As to conditions: route po, time 2.5 months.

The subject of data set [11] is Mus musculus. The data set is described as follows: Antialzheimer activity in 5XFAD mouse assessed as ApoE immunoreactivity by measuring reduction in core ApoE in cortex at 1200 ppm administered as rodent chow starting from 1.5 months and measured after 7 months by immunolabeling based confocal microscopic analysis relative to control. In kind it is functional. Also on record: scale not given: the % may be the effect or the level left. As to conditions: route po, time 5.5 months, 4015 h.

Data set [12] has as its system Mus musculus. Put plainly: Antialzheimer activity in 5XFAD mouse assessed as percent change in claudin-5 intensity of Thio-S negative thalamus at 1200 ppm administered as rodent chow starting from 1.5 months and measured after 4 months by immunolabeling analysis relative to control. In kind it is functional. As to conditions: route po, time 2.5 months, 1825 h.
Data set [13] can be described thus: Drug concentration in 5XFAD mouse plasma at 1200 ppm administered as rodent chow for 180 days. In kind it is ADME, cell-free. The conditions noted are these: route po, time 180 day.
Data set [14] addresses cGMP-dependent protein kinase 1 (Homo sapiens, UniProt Q13976). The data set is described as follows: Inhibition of PRKG1 (unknown origin).
For data set [15], the system named is Mus musculus. Put plainly: Antialzheimer activity in 5XFAD mouse assessed as A11 protein intensity at 1200 ppm administered as rodent chow starting from 1.5 months and measured after 7 months by immunoblot analysis (reference value: 54.431 to 142.272 a.u.). In kind it is functional. As to conditions: route po, time 5.5 months, 4015 h.
Data set [16] in a line: Effect on Cx3cr1 gene expression in 5XFAD mouse hippocampus at 1200 ppm administered as rodent chow starting from 1.5 months and measured after 7 months by RNA-Seq analysis (reference value: 17.752 to 23.676 RPKM). As to conditions: route po, time 5.5 months, 4015 h. It is filed as functional.
The next data set deals with Ephrin type-B receptor 4 (Homo sapiens, UniProt P54760). Put plainly: Inhibition of EPHB4 (unknown origin).
Chain of Ephrin type-B receptor 4 (P54760 whole entry): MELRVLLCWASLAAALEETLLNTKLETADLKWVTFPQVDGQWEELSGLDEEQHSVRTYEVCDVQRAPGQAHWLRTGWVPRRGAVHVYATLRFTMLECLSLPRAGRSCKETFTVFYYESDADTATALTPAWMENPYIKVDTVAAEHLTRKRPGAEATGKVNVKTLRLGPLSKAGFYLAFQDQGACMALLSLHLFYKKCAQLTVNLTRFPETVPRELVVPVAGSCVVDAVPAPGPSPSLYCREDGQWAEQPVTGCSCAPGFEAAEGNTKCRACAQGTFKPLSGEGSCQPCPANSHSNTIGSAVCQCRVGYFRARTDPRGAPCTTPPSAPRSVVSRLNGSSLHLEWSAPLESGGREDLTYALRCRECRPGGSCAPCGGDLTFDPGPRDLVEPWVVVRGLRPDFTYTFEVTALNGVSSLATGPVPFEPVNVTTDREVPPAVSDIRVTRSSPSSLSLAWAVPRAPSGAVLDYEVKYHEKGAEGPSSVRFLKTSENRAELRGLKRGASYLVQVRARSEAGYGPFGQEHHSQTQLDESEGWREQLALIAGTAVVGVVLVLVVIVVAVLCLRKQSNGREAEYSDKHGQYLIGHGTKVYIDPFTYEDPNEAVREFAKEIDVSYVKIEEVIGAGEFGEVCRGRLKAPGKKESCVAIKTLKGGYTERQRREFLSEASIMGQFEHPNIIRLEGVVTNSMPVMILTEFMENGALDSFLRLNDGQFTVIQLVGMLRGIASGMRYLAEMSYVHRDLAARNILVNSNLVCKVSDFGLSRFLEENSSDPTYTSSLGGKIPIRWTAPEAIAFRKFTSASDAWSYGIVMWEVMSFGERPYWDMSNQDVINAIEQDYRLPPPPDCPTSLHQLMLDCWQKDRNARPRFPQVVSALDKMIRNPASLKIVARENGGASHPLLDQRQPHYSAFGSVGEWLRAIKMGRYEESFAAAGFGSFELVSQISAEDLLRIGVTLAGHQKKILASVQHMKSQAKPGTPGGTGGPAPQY
In data set [17] the test system is Mus musculus. The data set is described as follows: Antialzheimer activity in 5XFAD mouse assessed as microglial elimination in thalamus at 1200 ppm administered as rodent chow for 10 weeks by Thio-S staining based confocal microscopic analysis. In kind it is functional, organism-based. The conditions noted are these: route po. In short, it runs like this:
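1.5-month-old 5xFAD mice fed 1200 ppm PLX5622 chow for 10 weeks; free-floating sections stained with Thio-S and immunolabeled for IBA1 (5% normal serum/0.2% Triton X-100 block, 60 min); confocal imaging of cortex and thalamus to assess remaining microglia.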

The target of data set [18] is cAMP-dependent protein kinase catalytic subunit alpha (Homo sapiens, UniProt P17612). The data set is described as follows: Inhibition of PRKACA (unknown origin).
The target of data set [19] is Homeodomain-interacting protein kinase 4 (Homo sapiens, UniProt Q8NE63). Put plainly: Inhibition of HIPK4 (unknown origin).
Chain of Homeodomain-interacting protein kinase 4 (Q8NE63 whole entry): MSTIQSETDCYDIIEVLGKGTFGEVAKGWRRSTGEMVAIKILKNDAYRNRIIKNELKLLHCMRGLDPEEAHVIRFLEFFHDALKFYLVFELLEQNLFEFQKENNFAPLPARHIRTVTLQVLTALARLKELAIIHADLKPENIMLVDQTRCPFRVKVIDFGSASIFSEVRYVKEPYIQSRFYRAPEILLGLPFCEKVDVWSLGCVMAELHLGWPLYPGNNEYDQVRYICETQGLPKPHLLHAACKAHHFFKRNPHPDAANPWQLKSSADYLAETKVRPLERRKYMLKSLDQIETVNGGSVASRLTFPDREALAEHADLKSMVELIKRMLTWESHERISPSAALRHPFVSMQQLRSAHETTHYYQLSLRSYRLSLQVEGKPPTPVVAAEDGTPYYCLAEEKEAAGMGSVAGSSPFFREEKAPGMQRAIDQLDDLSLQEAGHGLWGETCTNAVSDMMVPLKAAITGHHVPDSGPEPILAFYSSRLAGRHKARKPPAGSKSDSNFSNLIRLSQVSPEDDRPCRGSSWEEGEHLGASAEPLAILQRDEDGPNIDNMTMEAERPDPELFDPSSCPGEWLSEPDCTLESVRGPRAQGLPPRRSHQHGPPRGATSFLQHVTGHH
Data set [20] concerns the target Serine/threonine-protein kinase pim-2 (Homo sapiens, UniProt Q9P1W9). The data set is described as follows: Inhibition of PIM2 (unknown origin).

By IC50 is commonly meant the concentration that inhibits the measured activity by half. The half-life is the time needed for the level to fall by half in the phase considered.

Calls of active or inactive are those of the source.

Chain of Phosphatidylinositol 3-kinase catalytic subunit type 3 (Q8NEB9 whole entry): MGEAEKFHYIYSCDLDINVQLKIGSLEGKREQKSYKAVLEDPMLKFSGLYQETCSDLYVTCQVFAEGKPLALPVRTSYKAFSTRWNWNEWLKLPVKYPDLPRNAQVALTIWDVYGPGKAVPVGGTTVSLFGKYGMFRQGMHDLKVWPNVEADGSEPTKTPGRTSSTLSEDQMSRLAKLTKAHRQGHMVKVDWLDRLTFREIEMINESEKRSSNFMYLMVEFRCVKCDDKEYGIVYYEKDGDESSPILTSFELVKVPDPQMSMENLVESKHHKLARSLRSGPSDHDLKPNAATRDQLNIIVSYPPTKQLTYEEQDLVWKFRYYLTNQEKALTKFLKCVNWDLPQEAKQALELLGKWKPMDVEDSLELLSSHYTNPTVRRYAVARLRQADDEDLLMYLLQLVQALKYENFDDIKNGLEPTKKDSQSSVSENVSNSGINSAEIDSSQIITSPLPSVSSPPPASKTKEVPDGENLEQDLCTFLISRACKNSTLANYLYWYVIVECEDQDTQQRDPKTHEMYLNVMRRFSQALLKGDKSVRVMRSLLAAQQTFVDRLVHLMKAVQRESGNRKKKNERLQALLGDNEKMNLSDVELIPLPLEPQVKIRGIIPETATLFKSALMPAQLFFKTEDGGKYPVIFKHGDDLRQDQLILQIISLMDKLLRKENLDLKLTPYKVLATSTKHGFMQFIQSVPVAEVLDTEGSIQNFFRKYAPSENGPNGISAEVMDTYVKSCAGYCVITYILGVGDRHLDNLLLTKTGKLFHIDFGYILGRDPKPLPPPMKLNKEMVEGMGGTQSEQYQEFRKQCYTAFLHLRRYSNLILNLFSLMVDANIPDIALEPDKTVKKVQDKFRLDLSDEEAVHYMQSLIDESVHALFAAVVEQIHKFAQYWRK
Chain of Serine/threonine-protein kinase pim-2 (Q9P1W9 whole entry): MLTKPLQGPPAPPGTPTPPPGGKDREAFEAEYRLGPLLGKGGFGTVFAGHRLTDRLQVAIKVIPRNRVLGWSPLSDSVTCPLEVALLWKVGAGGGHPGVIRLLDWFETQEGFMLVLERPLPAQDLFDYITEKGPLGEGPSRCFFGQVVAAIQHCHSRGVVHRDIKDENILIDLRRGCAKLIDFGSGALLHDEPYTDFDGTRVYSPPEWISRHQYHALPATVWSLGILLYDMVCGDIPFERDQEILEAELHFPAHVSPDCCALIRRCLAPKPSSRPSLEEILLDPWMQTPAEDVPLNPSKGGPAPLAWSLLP
Chain of cGMP-dependent protein kinase 1 (Q13976 whole entry): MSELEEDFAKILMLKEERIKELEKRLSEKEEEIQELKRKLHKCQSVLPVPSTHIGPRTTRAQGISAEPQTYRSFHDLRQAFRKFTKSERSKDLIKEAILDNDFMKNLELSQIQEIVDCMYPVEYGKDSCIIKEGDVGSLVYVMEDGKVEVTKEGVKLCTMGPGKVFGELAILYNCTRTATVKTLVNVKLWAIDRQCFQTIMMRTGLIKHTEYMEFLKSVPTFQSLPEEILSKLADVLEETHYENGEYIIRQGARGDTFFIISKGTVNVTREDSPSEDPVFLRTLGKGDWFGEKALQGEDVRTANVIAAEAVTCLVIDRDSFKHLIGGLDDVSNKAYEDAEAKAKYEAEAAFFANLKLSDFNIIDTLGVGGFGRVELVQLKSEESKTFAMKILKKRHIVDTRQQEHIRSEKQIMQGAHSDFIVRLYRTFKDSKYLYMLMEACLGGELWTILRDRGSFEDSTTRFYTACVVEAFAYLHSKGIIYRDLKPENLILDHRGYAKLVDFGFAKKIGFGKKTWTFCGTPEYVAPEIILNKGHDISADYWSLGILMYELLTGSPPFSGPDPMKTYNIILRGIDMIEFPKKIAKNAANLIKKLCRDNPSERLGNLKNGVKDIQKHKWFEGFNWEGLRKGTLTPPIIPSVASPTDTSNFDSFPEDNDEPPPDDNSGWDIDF

Consider `COc1ncc(F)cc1CNc1ccc(Cc2c[nH]c3ncc(C)cc23)c(F)n1` [PLX-5622], for which the half-inhibitory concentration (IC50) (in [1]; in [4]; at Aurora kinase B; in [14]; on Ephrin type-B receptor 4; in data set [18]) was greater than 1000 nM throughout. The half-inhibitory concentration (IC50) in data set [19] and in data set [20] was greater than 1000 nM each time. Also, the Activity was 0.17 RPKM in data set [2]; 0 RPKM in [3]; 288 in the data set on Mus musculus [5]; 6.35% with Mus musculus [7]; 3 in data set [10]; roughly 50% in the data set with Mus musculus [11]. In addition, the Activity was determined as 91.327% in the data set with Mus musculus [12] and 1.607 RPKM in [16]. Further, the outcome in the data set on Mus musculus [6] was Active. In data set [8], this compound gave a half-life of 2.3 h. Besides, the Vd in data set [9] worked out at 1.6 L/kg. This compound displayed a concentration at 4320 h in [13] of 9090 ng/mL. Also, the Flu intensity with Mus musculus [15] is given as 21.124 a.u. Further, the outcome in the data set on Mus musculus [17] was inactive.

The record behind these values is ChEMBL document CHEMBL5649170, “Sustained microglial depletion with CSF1R inhibitor impairs parenchymal plaque development in an Alzheimer's disease model” (Nat Commun, 2019).
